Assay results from ChEMBL document CHEMBL1134672, “Design and synthesis of 4-substituted benzamides as potent, selective, and orally bioavailable I(Ks) blockers” (J Med Chem, 2001).

System: not listed separately
Assay: Compound was evaluated for half life period when administered intravenously
Assay type: ADME, organism-based
Conditions: in vivo, iv
How it was run: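 Half-life was determined in rats after intravenous administration.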

Row | half-life [h] | Structure (SMILES)
1 | 3.2 | CC1(C)CCCC1CNC(=O)c1ccc(-c2noc(CCC(F)(F)F)n2)cc1 (single isomer, unassigned; form 2)
2 | 4.2 | CCCCc1noc(-c2ccc(C(=O)NC[C@H]3CCCC3(C)C)cc2)n1

System: not listed separately
Assay: Bioavailability in rat
Assay type: ADME, organism-based
Conditions: in vivo
How it was run: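 Rats were dosed orally and screened for plasma drug levels. Compounds reaching plasma concentrations of >75 nM were then tested individually for oral bioavailability by standard methods.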

Row | bioavailability [%] | Structure (SMILES)
3 | 23 | CC1(C)CCCC1CNC(=O)c1ccc(-c2noc(CCC(F)(F)F)n2)cc1 (single isomer, unassigned; form 2)
4 | < 1 | CCCCc1noc(-c2ccc(C(=O)NC[C@H]3CCCC3(C)C)cc2)n1

Molecular target: T1, Potassium voltage-gated channel subfamily KQT member 1 (Cavia porcellus, UniProt O70344)
T1 sequence (O70344 whole entry): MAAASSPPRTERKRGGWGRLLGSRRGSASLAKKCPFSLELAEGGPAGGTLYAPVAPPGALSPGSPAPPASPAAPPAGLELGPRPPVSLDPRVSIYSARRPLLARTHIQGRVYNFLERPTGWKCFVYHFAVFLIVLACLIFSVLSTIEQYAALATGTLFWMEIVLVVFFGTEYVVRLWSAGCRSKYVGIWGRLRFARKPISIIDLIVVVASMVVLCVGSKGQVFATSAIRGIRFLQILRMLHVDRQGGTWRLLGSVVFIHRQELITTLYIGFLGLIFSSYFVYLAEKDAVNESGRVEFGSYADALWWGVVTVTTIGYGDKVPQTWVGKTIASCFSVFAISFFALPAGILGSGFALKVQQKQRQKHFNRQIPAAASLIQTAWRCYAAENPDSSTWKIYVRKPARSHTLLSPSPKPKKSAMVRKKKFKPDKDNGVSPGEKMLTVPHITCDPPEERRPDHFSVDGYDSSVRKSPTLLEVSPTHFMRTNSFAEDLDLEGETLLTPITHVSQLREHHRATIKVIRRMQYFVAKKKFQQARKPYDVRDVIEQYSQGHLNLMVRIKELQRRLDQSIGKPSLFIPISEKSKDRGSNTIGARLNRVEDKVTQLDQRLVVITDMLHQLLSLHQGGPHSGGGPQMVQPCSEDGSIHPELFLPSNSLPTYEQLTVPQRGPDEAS
Assay: Molar concentration required to inhibit 50% of the activating delayed-rectifier K+ current in isolated guinea pig ventricular myocytes
Conditions: not given
How it was run: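 Native IKs recorded by voltage clamp in isolated guinea pig ventricular myocytes, with ionic solutions and voltage protocol designed to isolate IKs from other currents.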

Row | IC50 [nM] | Structure (SMILES)
5 | 10 | CCCc1noc(-c2ccc(C(=O)NCC3CCCC3(C)C)cc2)n1 (single isomer, unassigned; form 2)
6 | 27 | CCCc1noc(-c2ccc(C(=O)NCC3CCCC3(C)C)cc2)n1 (single isomer, unassigned; form 1)
7 | 18 | CC1(C)CCCC1CNC(=O)c1ccc(-c2nc(CC3CC3)no2)cc1 (single isomer, unassigned; form 2)
8 | 9 | CCCCc1noc(-c2ccc(C(=O)NC[C@@H]3CCCC3(C)C)cc2)n1
9 | 27 | CC1(C)CCCC1CNC(=O)c1ccc(-c2noc(CCC(F)(F)F)n2)cc1 (single isomer, unassigned; form 1)
10 | 4000 | CCCCCCOc1ccc(C(=O)CCN2CCCCC2)cc1
11 | 1400 | CCCCCCOc1ccc(C(=O)NCC2CCCCC2(C)C)cc1 (stereo in doubt; 13(A))
12 | 260 | CC(C)(C)CCNC(=O)c1ccc(-n2ccc3ccccc32)cc1
13 | 160 | CCCCCCOc1ccc(C(=O)NCC2CCCC2(C)C)cc1 (single isomer, unassigned; form 2)
14 | > 30000 | CCCCCCOc1ccc(C(=O)NC2CCCC2(C)C)cc1 (stereo unspecified)
15 | 710 | CCCCCCOc1ccc(C(=O)NCC2CCCC2(C)C)cc1 (single isomer, unassigned; form 1)
16 | 130 | CC(C)(C)CCNC(=O)c1ccc(-c2nc(-c3ccccc3)no2)cc1
17 | 370 | CCCCCCOc1ccc(C(=O)NCC2CCCC(C)(C)C2)cc1 (stereo unspecified)
18 | 3500 | CCCCCCOc1ccc(C(=O)NCCN(CC)CC)cc1
19 | 23 | CCCCc1noc(-c2ccc(C(=O)NCCC(C)(C)C)cc2)n1
20 | 40 | CC1(C)CCCC1CNC(=O)c1ccc(-c2noc(CCC(F)(F)F)n2)cc1 (single isomer, unassigned; form 2)
21 | 540 | CC(C)(C)CCNC(=O)c1ccc(-c2ccccc2)cc1
22 | > 3000 | CCCCCCOc1ccc(C(=O)NCC2CCCCC2(C)C)cc1 (stereo in doubt; 13(B))
23 | 220 | Cc1noc(-c2ccc(C(=O)NCC3CCCC3(C)C)cc2)n1 (stereo in doubt; 21(A))
24 | 2 | CCCCc1noc(-c2ccc(C(=O)NC[C@H]3CCCC3(C)C)cc2)n1
25 | 23 | CC1(C)CCCC1CNC(=O)c1ccc(-c2nc(CC3CC3)no2)cc1 (single isomer, unassigned; form 1)
26 | 250 | CCCCCCOc1ccc(C(=O)NCCC(C)(C)C)cc1
27 | 580 | Cc1noc(-c2ccc(C(=O)NCC3CCCC3(C)C)cc2)n1 (stereo in doubt; 21(B))
28 | > 3000 | CCCCCCOc1ccc(C(=O)N2CCC(C(C)(C)C)C2)cc1 (stereo unspecified)
29 | 360 | CCCCCCOc1ccc(C(=O)NC2CCC(C)(C)C2)cc1 (stereo unspecified)

Row | Structure (SMILES) | IC50 [nM]
30 | CN1C(=O)[C@H](NC(=O)/C=C/c2ccc(Cl)cc2Cl)N=C(c2ccccc2)c2ccccc21 | 31
31 | CCN(CC)C(=O)COc1ccc(C(C)(C)CC(C)(C)C)cc1 | 5000
